Assay results of several laboratories.
Compare with care: the assays were run in different laboratories.
Target: Mitogen-activated protein kinase kinase kinase 3 (MAP3K3, Homo sapiens, UniProt Q99759)
Sequence (Q99759 1-626, as in one of the studies): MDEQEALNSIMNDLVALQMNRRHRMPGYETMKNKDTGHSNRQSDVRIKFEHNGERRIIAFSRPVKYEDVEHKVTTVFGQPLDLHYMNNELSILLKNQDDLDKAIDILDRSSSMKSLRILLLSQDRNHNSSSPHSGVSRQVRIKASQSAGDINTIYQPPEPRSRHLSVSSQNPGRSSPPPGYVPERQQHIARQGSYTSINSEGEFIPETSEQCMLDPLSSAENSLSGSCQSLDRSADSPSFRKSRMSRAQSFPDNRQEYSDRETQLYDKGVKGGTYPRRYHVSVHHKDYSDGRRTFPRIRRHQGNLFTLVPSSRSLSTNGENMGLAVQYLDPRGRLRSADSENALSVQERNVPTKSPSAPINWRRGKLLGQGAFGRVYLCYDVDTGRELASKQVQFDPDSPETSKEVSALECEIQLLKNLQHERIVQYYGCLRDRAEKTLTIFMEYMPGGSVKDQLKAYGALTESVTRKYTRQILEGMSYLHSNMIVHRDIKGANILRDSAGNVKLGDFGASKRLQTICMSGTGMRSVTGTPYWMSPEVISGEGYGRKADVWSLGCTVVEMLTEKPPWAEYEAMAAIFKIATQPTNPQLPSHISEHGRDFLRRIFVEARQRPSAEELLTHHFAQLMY

`O=C(c1ccc(Nc2ncc(Cl)c(-c3cc4ccccc4s3)n2)cc1)N1CCC(N2CCCC2)CC1` has a remaining binding of 34% (binding, competition with immobilised ligand; 1 µM).
`CC(=O)N1CCC(c2ccc(C(=O)NC(=N)N)cc2C(F)(F)F)CC1` gave a remaining binding of 90% (cell-free assay, competition with immobilised ligand; 1 µM).
For `COc1cnc(Nc2cccc(S(N)(=O)=O)c2)nc1N1CCN(c2ccccc2)CC1`, the remaining binding was 82% (binding, competition with immobilised ligand; 1 µM).
For `O=C(NCC1CCOCC1)c1n[nH]cc1NC(=O)c1c(F)cccc1F`, the remaining binding was 96% (binding, competition with immobilised ligand; 1 µM).
The remaining binding of `O=C(NCCCN1CCOCC1)c1ccc(Nc2ncc(Cl)c(-c3ccc(Cl)s3)n2)cc1` is reported as 3.6% (binding, competition with immobilised ligand; 1 µM).
For `CS(=O)(=O)NCC[C@H](NC(=O)c1cncc2c1cnn2-c1ccc(F)cc1)c1ccnc(S(C)(=O)=O)c1`, the remaining binding was 100% (cell-free assay, competition with immobilised ligand; 1 µM).
`CN(C)c1nccc(-c2cnc3ncccn23)n1` has a remaining binding of 44% (binding; 1 µM).
For `C=CC(=O)N1CCC(C(=O)NCC(=O)N2CCN(c3nc(-c4cnc(N)nc4C(F)F)nc(N4CCOCC4)n3)CC2)CC1`, the remaining binding was 99% (binding, competition with immobilised ligand; 1 µM).
`C[C@@H](c1cccc(C#N)c1)n1cc(Cl)cc(C(N)=O)c1=N` gave a remaining binding of 95% (cell-free assay, competition with immobilised ligand; 1 µM).
`O=C(c1ccc(Nc2nccc(-c3cc4ccccc4s3)n2)cc1)N1CCC(N2CCCC2)CC1` has a remaining binding of 61% (binding, competition with immobilised ligand; 1 µM).
`Cc1cnn2ncc(-c3ccnc(N(C)C)n3)c2c1` gave a remaining binding of 47% (binding; 1 µM).
For `Cc1c(NC(=O)c2cc(C(N)=O)nc3cc(F)ccc23)c(C(F)(F)F)nn1Cc1ccc(C(C)(C)C)cc1`, the remaining binding was 100% (cell-free assay, competition with immobilised ligand; 1 µM).
`FC(F)(F)Oc1cccc(-c2cnc3ccc(-c4ccncc4)nn23)c1` has a remaining binding of 51% (cell-free assay, competition with immobilised ligand; 5 µM).
`CC1CCCN1c1nccc(-c2cnn3ncccc23)n1` (stereo not shown) gave a remaining binding of 97% (binding; 1 µM).
For `CNC(=O)[C@@H]1CC[C@@H](n2c(-c3ccc4cnccc4c3)nc3ccc(C(=O)NCc4cccc(C(N)=O)c4)cc32)C1`, the remaining binding was 100% (binding, competition with immobilised ligand; 1 µM).
The remaining binding of `CN(CCCC(F)(F)F)c1nccc(-c2cnn3ncccc23)n1` is reported as 99% (binding; 1 µM).
With `CN1CCN(c2cnc3c(C4CCN(C(=O)c5ccc(OC(F)(F)F)cc5N)CC4)ncnc3c2)CC1` the remaining binding was 94% (cell-free assay, competition with immobilised ligand; 1 µM).
`N[C@@H]1CCN(c2nccc(-c3cnn4ncccc34)n2)C1` gave a remaining binding of 100% (binding; 1 µM).
For `O=C(O)[C@H]1[C@H](Cn2nnc3ccccc3c2=O)CC[C@@H]1C(=O)c1ccc(OCCC2CCOCC2)cc1`, the remaining binding was 100% (cell-free assay, competition with immobilised ligand; 1 µM).
With `Nc1ncc2c(n1)-c1c([nH]c3ccc(C#CC4CC4)cc13)CCCC2` the remaining binding was 89% (binding, competition with immobilised ligand; 1 µM).
With `C[C@@H]1CCN(c2nccc(-c3cnn4ncccc34)n2)C1` the remaining binding was 80% (binding; 1 µM).
`C[C@@H]1CN(c2cc(-c3nn(C)c4ccc(OC5(C)CC5)cc34)ncn2)C[C@H](C)O1` has a remaining binding of 90% (cell-free assay, competition with immobilised ligand; 1 µM).
